ChEMBL document CHEMBL1681759, “Synthesis and biological evaluation of benzimidazole-5-carbohydrazide derivatives as antimalarial, cytotoxic and antitubercular agents” (Bioorg Med Chem, 2011)
≈ marks a conversion by molar mass, not a printed value.

Legend:
Plasmodium berghei [1] = experiment: Antimalarial activity against chloroquine-susceptible Plasmodium berghei ANKA assessed as inhibition of trophozoite extract-mediated mouse hemoglobin hydrolysis at 10 mM after 18 hrs by SDS-PAGE; assay type: functional
Method in brief: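 Trophozoite extract came from P. berghei-infected mouse blood at 30–50% parasitemia: RBCs percoll-purified (80–70%), saponin-lysed, then freeze–thawed three times. Substrate was native haemoglobin from uninfected mouse erythrocytes lysed in water. The mix held GSH and acetate buffer (0.2 M, pH 5.4). Compound was added in DMSO and incubated 37 °C, 18 h. Reactions were stopped with reduced sample buffer.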

[2] = Inhibition of beta-hematin formation assessed as inhibition of […] polymerization at […] after 48 hrs; assay type: functional
Method in brief: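 Hemin chloride (50 µL, 4 mM in DMSO) was mixed in triplicate with compound in DMSO; water or DMSO served as controls. Reaction was started with acetate buffer (0.2 M, pH 4.4) and run 37 °C for 48 h. The pellet was DMSO-washed twice, dissolved in 0.2 N NaOH, diluted 1:2 in 0.1 N NaOH, and read at 405 nm as % inhibition of FP polymerization.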

Plasmodium berghei [3] = experiment: Antimalarial activity against chloroquine-susceptible Plasmodium berghei ANKA infected in Balb-C mouse assessed as inhibition parasitemia at 20 mg/kg, ip qd for 4 days […]; assay type: functional; details: 96 h, route intraperitoneal
Method in brief: (§1)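 Balb-C mice (18–23 g, n = 6) were infected iv in the caudal vein with 10⁶ P. berghei ANKA-infected RBCs. Dosing started 2 h post-infection: 20 mg/kg ip once daily for 4 days, DMSO stock diluted in Saline-Tween 20 (2%). Chloroquine 25 mg/kg served as positive control; untreated mice were controls. Parasitemia was read on day 4 from Giemsa smears, and survival days were recorded.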

Plasmodium berghei [4] = experiment: Antimalarial activity against chloroquine-susceptible Plasmodium berghei ANKA infected in Balb-C mouse; assay type: functional, organism-based; method in brief: as §1
NCI-H460 = experiment: Cytotoxicity against human H460 cells assessed as growth inhibition after 48 hrs by sulforhodamine B assay; assay type: functional; details: NCI-H460, 48 h
Method in brief: (§2)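 Cells were exposed to serial compound dilutions in 96-well plates for 48 h at 37 °C alongside solvent controls. Growth was read colorimetrically by sulforhodamine B. GI50 is the concentration giving a 50% reduction in absorbance versus solvent-treated controls, derived by linear regression.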

[5] = test system: Mycobacterium tuberculosis; experiment: Antimycobacterial activity against Mycobacterium tuberculosis H37Rv after 5 days by tetrazolium microplate assay; assay type: functional; details: 120 h
Method in brief: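 Tetrazolium microplate assay run in 7H9GC broth. DMSO stocks (4 mg/mL) were diluted to final 0.4–25 µg/mL. Isoniazid (0.125–32 µg/mL) and rifampin (0.063–16 µg/mL) were positive controls; inoculum-only and DMSO controls were included. Plates were incubated 5 days at 37 °C, then an MTT-Tween 80 mix was added and incubation continued 24 h at 37 °C. Run in triplicate. MIC = lowest concentration preventing the yellow-to-purple colour change.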

[6] = Cytotoxicity against mouse 3T3 cells assessed as growth inhibition after 48 hrs by sulforhodamine B assay; assay type: cell-based; details: NIH3T3 cells; method in brief: as §2
[7] = Cytotoxicity against african green monkey Vero cells assessed as growth inhibition after 48 hrs by sulforhodamine B assay; assay type: cell-based; details: chlorocebus sabaeus; method in brief: as §2
DU-145 = experiment: Cytotoxicity against human DU145 cells assessed as growth inhibition after 48 hrs by sulforhodamine B assay; assay type: functional; details: DU-145, 48 h; method in brief: as §2
MCF7 = experiment: Cytotoxicity against human MCF7 cells assessed as growth inhibition after 48 hrs by sulforhodamine B assay; assay type: functional; details: MCF7, 48 h; method in brief: as §2
M14 = experiment: Cytotoxicity against human M14 cells assessed as growth inhibition after 48 hrs by sulforhodamine B assay; assay type: functional; details: M14, 48 h; method in brief: as §2
HT-29 = experiment: Cytotoxicity against human HT-29 cells assessed as growth inhibition after 48 hrs by sulforhodamine B assay; assay type: functional; details: HT-29, 48 h; method in brief: as §2
K562 = experiment: Cytotoxicity against human K562 cells assessed as growth inhibition after 48 hrs by sulforhodamine B assay; assay type: functional; details: K562, 48 h; method in brief: as §2
Plasmodium berghei [8] = experiment: Antimalarial activity against chloroquine-susceptible Plasmodium berghei ANKA infected in Balb-C mouse assessed as mouse survival days at 20 mg/kg, ip qd for 4 days […] relative to untreated control; assay type: functional; details: route intraperitoneal

Structure (SMILES)	inhibition at 10000 µM (Plasmodium berghei [1]) [%]	inhibition [2] [%]	inhibition in vivo at 20 mg/kg (Plasmodium berghei [3]) [%]	IC50 (Plasmodium berghei [4]) [µM]	GI50 (NCI-H460) [µg/mL]	MIC [5] [µg/mL]	GI50 at 48 h [6] [µg/mL]	GI50 at 48 h [7] [µg/mL]	GI50 (DU-145) [µg/mL]	GI50 (MCF7) [µg/mL]	GI50 (M14) [µg/mL]	GI50 (HT-29) [µg/mL]	GI50 (K562) [µg/mL]	Survival (Plasmodium berghei [8]) [days]
O=C(NNC(=O)c1cc2ccccc2cc1O)c1ccc2[nH]c(-c3ccc([N+](=O)[O-])s3)nc2c1	14.1	75.8	1.8	11.1	62.5 (≈ 132 µM)	> 25	31.2 (≈ 66 µM)	31.2 (≈ 66 µM)	62.5 (≈ 132 µM)	62.5 (≈ 132 µM)	62.5 (≈ 132 µM)	62.5 (≈ 132 µM)	31.2 (≈ 66 µM)	18.8
COc1cc(C(=O)NNC(=O)c2ccc3[nH]c(-c4ccc([N+](=O)[O-])o4)nc3c2)cc(OC)c1OC	0	69.4	9.4	14.4	31.2 (≈ 64.9 µM)	> 25	31.2 (≈ 64.9 µM)	31.2 (≈ 64.9 µM)	15.6 (≈ 32.5 µM)	31.2 (≈ 64.9 µM)	15.6 (≈ 32.5 µM)	31.2 (≈ 64.9 µM)	31.2 (≈ 64.9 µM)	12.2
COc1cccc(C(=O)NNC(=O)c2ccc3[nH]c(-c4ccc([N+](=O)[O-])o4)nc3c2)c1	2.82	72.4	5.98	13.1	62.5 (≈ 148 µM)	25 (≈ 59.3 µM)	15.6 (≈ 37.1 µM)	31.2 (≈ 74.2 µM)	15.6 (≈ 37.1 µM)	15.6 (≈ 37.1 µM)	7.81 (≈ 18.5 µM)	31.2 (≈ 74.2 µM)	15.6 (≈ 37.1 µM)	11.8
COc1cc(C(=O)NNC(=O)c2ccc3[nH]c(-c4ccc([N+](=O)[O-])s4)nc3c2)cc(OC)c1OC		92.4	9.36	9.56	62.5 (≈ 126 µM)	> 25	31.2 (≈ 62.8 µM)	31.2 (≈ 62.8 µM)	62.5 (≈ 126 µM)	31.2 (≈ 62.8 µM)	62.5 (≈ 126 µM)	62.5 (≈ 126 µM)	31.2 (≈ 62.8 µM)	10
O=C(NNC(=O)c1ccc2[nH]c(-c3ccc([N+](=O)[O-])o3)nc2c1)c1ccc(Cl)cc1	33.8	59.6	27.4	23.4										9.8
CC(=O)N[C@@H](CC(C)C)C(=O)N[C@@H](CC(C)C)C(=O)N[C@H](C=O)CCCNC(=N)N [LEUPEPTIN]	91.6													
O=C(NNC(=O)c1ccc2[nH]c(-c3ccc([N+](=O)[O-])o3)nc2c1)c1cccc(Oc2ccccc2)c1		84.6	12.9	14.1	> 7.8	> 25	> 7.8	> 7.8	> 7.8	> 7.8	> 7.8	> 7.8	> 7.8	10.6
COc1cccc(C(=O)NNC(=O)c2ccc3[nH]c(-c4ccc([N+](=O)[O-])s4)nc3c2)c1	13.4	61.6	24.8	24.5	62.5 (≈ 143 µM)	> 25	15.6 (≈ 35.7 µM)	> 250	62.5 (≈ 143 µM)	15.6 (≈ 35.7 µM)	15.6 (≈ 35.7 µM)	31.2 (≈ 71.4 µM)	15.6 (≈ 35.7 µM)	10.6
O=C(NNC(=O)c1ccc2[nH]c(-c3ccc([N+](=O)[O-])s3)nc2c1)c1ccc(Cl)cc1	12.7	25.5	13.5											10.8
CC(C)CC(=O)N[C@H](C(=O)N[C@H](C(=O)N[C@@H](CC(C)C)[C@@H](O)CC(=O)N[C@@H](C)C(=O)N[C@@H](CC(C)C)[C@@H](O)CC(=O)O)C(C)C)C(C)C [PEPSTATIN]	95.5													
O=C(NNC(=O)c1ccc2[nH]c(-c3ccc([N+](=O)[O-])s3)nc2c1)c1cccc(Cl)c1	44.9	78.6	27.2	16										7.4
O=CNNC(=O)c1ccc2[nH]c(-c3ccc([N+](=O)[O-])s3)nc2c1	36.2	87.4	18.7	9.88										10.04
COc1ccc(C(=O)NNC(=O)c2ccc3[nH]c(-c4ccc([N+](=O)[O-])s4)nc3c2)cc1OC	38.2	70.8	16.1	21.4										13.8
NNC(=O)c1ccncc1 [ISONIAZID]						0.125 (≈ 0.911 µM)								
O=C(NNC(=O)c1cc2ccccc2cc1O)c1ccc2[nH]c(-c3ccc([N+](=O)[O-])o3)nc2c1	12.9	31.7												
O=CNNC(=O)c1ccc2[nH]c(-c3ccc([N+](=O)[O-])o3)nc2c1	24.2	94	25.8	8.63	31.2 (≈ 99.1 µM)	> 25	62.5 (≈ 198 µM)	62.5 (≈ 198 µM)	15.6 (≈ 49.6 µM)	62.5 (≈ 198 µM)	31.2 (≈ 99.1 µM)	62.5 (≈ 198 µM)	31.2 (≈ 99.1 µM)	8.2
O=C(NNC(=O)c1ccc2[nH]c(-c3ccc([N+](=O)[O-])o3)nc2c1)c1ccccc1	0	79.2	10.1	10.9	62.5 (≈ 160 µM)	12.5 (≈ 31.9 µM)	31.2 (≈ 79.9 µM)	31.2 (≈ 79.9 µM)	15.6 (≈ 39.9 µM)	62.5 (≈ 160 µM)	15.6 (≈ 39.9 µM)	31.2 (≈ 79.9 µM)	15.6 (≈ 39.9 µM)	13.6
CO[C@H]1/C=C/O[C@@]2(C)Oc3c(C)c(O)c4c(O)c(c(/C=N/N5CCN(C)CC5)c(O)c4c3C2=O)NC(=O)/C(C)=C\C=C\[C@H](C)[C@H](O)[C@@H](C)[C@@H](O)[C@@H](C)[C@H](OC(C)=O)[C@@H]1C [RIFAMPIN]						0.063 (≈ 0.0766 µM)								
O=C(NNC(=O)c1ccc2[nH]c(-c3ccc([N+](=O)[O-])s3)nc2c1)c1cccc(Oc2ccccc2)c1	0	76.5	7.28	19.1										11
CCN(CC)CCCC(C)Nc1ccnc2cc(Cl)ccc12 (centres undefined) [CHLOROQUINE]	24.1	94.2	1.3											>30
O=C(O)c1ccc2[nH]c(-c3ccc([N+](=O)[O-])s3)nc2c1	0	57.6	11.5	21.1										12.2
O=C(NNC(=O)c1ccc2[nH]c(-c3ccc([N+](=O)[O-])o3)nc2c1)c1cccc(Cl)c1	39	73.4	3.38	10.3										12.4
O=C(NNC(=O)c1ccc2[nH]c(-c3ccc([N+](=O)[O-])s3)nc2c1)c1ccccc1	39.2	86.2	10.1	10.8										12
